PMC8453095 (Journal of molecular biology, 2021)

What was measured:
full-length DnaG = target: T1, full-length DnaG (Bacillus subtilis, UniProt P05096); type: biochemical
T1 sequence (P05096 1-603): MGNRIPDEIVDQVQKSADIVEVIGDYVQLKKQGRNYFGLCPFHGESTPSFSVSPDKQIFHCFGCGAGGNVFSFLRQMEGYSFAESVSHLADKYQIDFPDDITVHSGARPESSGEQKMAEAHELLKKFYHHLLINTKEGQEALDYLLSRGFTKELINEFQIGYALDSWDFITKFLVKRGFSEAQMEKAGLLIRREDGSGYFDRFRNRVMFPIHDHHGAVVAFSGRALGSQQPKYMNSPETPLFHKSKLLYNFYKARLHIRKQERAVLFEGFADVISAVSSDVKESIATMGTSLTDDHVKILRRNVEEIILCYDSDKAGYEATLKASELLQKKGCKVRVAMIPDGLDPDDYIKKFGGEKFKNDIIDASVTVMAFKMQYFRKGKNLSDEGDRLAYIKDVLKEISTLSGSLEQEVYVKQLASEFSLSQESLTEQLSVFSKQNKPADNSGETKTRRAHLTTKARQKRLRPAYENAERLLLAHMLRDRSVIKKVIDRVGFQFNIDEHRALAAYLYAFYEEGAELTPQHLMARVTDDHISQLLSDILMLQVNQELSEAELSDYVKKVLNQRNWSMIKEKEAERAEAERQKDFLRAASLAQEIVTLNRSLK
Outline: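 Full-length His-tagged DnaG, Ni-affinity purified, at 100 nM was added last to 500 nM ssDNA template with 0.4 mM ATP, CTP, UTP and GTP at 0, 12.5, 25, 50, 100, 200 or 400 μM, preincubated ± inhibitor. Buffer: 50 mM Tris pH 7.5 with Mg2+, Mn2+, Ca2+ and 10 mM DTT. Incubated 37°C, 30 min; heteroduplex dye fluorescence read at four time points. V0 per enzyme; Ki fitted to competitive/uncompetitive/noncompetitive/mixed models; n≥3.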

DnaG(ZBD+RPD) = DnaG(ZBD+RPD) (Bacillus subtilis, UniProt P05096); type: biochemical
Outline: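 His-tagged DnaGΔ440-603 (ZBD+RPD), expressed in BL21(DE3) cells and Ni-affinity purified, used at 200 nM. Template (500 nM ssDNA) and NTPs (0.4 mM ATP, CTP, UTP; GTP 0–400 μM) briefly preincubated ± inhibitor before enzyme. Buffer: 50 mM Tris pH 7.5, 10 mM Mg acetate, 5 mM MnCl2, 5 mM CaCl2. Ran at 37°C. Dye read at 5, 10, 20 and 30 min (ex 485/em 528 nm). V0 was normalised to enzyme, and Ki came from inhibition-model fits; n≥3.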

Ki (full-length DnaG) [µM] | Ki (DnaG(ZBD+RPD)) [µM] | SMILES
163 ± 37 | 115 ± 17.8 | Nc1nc2c(ncn2[C@@H]2O[C@H](COP(=O)(O)OP(=O)(O)OP(=O)(O)O)[C@@H](OP(=O)(O)OP(=O)(O)O)[C@H]2O)c(=O)[nH]1 [pppGpp]
777 ± 110 | – | Nc1nc2c(ncn2[C@@H]2O[C@H](COP(=O)(O)OP(=O)(O)O)[C@@H](OP(=O)(O)OP(=O)(O)O)[C@H]2O)c(=O)[nH]1 [ppGpp]
